From ChEMBL document CHEMBL4477223, “Design, synthesis and biological evaluation of N-methyl-N-[(1,2,3-triazol-4-yl)alkyl]propargylamines as novel monoamine oxidase B inhibitors” (Bioorg Med Chem, 2016) come the findings set out here.

Data set [1] deals with T1, Amine oxidase [flavin-containing] A (Homo sapiens, UniProt P21397).
T1 sequence (P21397 whole entry): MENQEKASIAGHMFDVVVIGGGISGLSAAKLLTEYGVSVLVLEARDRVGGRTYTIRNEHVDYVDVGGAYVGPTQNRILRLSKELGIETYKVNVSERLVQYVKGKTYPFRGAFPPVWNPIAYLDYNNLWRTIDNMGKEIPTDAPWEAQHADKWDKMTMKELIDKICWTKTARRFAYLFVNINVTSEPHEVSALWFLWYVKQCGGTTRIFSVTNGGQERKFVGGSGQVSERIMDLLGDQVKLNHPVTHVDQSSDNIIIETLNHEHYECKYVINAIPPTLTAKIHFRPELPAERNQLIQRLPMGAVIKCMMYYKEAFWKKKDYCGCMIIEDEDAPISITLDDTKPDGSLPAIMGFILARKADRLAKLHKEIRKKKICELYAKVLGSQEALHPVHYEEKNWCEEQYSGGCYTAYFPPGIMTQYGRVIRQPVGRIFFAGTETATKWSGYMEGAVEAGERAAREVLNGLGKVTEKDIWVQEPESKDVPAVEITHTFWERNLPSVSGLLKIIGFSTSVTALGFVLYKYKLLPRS
The data set is described as follows: Inhibition of human recombinant MAO-A preincubated for 30 mins followed by p-tyramine hydrochloride addition measured after 30 mins by Amplex red fluorescence based spectrophotometry. Summed up: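 hrMAO-A at 0.36 U/mL preincubated with serial inhibitor dilutions for 30 min at 37 °C. Reaction started by adding 1 mM tyramine, 0.04 U/mL HRP and Amplex UltraRed in 0.25 mM sodium phosphate pH 7.4 (final). Resorufin fluorescence read at 530/590 nm for at least 30 min. No-compound activity set as 100%. Interference checked without enzyme.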

The target in data set [2] is T2, Amine oxidase [flavin-containing] B (Homo sapiens, UniProt P27338).
T2 sequence (P27338 whole entry): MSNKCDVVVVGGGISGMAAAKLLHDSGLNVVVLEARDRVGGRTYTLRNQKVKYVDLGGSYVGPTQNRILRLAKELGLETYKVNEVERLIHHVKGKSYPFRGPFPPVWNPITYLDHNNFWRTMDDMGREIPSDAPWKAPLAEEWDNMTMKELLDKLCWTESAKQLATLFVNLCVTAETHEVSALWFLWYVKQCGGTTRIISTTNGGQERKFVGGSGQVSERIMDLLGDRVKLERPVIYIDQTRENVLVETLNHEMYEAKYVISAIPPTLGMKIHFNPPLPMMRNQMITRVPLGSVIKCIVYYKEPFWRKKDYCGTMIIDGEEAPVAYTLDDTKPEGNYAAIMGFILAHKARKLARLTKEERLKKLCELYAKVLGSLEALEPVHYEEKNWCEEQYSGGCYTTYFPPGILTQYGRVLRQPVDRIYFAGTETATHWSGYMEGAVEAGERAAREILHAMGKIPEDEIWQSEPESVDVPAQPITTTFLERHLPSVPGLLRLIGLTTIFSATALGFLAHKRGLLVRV
In words: Inhibition of human recombinant MAO-B preincubated for 30 mins followed by p-tyramine hydrochloride addition measured after 30 mins by Amplex red fluorescence based spectrophotometry.

For a further data set, the species on record is Homo sapiens. In words: Selectivity index, ratio of IC50 for human recombinant MAO-A to IC50 for human recombinant MAO-B.
Data set [3] is described as follows: Permeability of the compound at pH 7.4 after 18 hrs by PAMPA-BBB assay.
For data set [4], the target named is T2, Amine oxidase [flavin-containing] B. The data set is described as follows: Time-dependent inhibition of human recombinant MAO-B at 10 uM preincubated with enzyme followed by p-tyramine hydrochloride substrate addition by Amplex red fluorescence based spectrophotometry. Summed up: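 hrMAO-B was preincubated with inhibitor at 10 µM for 0–360 min. After each preincubation, activity was measured in the standard Amplex UltraRed/tyramine/HRP fluorometric assay at 530/590 nm. Results were expressed as % of control samples versus preincubation time.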

Data set [5] shares this target. In words: Irreversible inhibition of human recombinant MAO-B at 50 uM preincubated for 1 h followed by 100 fold enzyme dilution and p-tyramine hydrochloride substrate addition measured after 40 mins by Amplex red fluorescence based spectrophotometry.

Turning to `C#CCN(C)CCc1nnn(CC)c1C`, the half-maximal inhibitory concentration (IC50) worked out at 91.2 µM in data set [1] and 238 µM in data set [2]. In the data set listed under Homo sapiens, the Ratio IC50 is 0.4.

In turn, `CCn1cc(C(=O)O)c(=O)c2cc(F)c(N3CCNCC3)cc21` [NORFLOXACIN] yielded a Papp at 18 h in data set [3] of 0.1 to 0.9 ×10⁻⁶ cm/s.

In data set [3], `C#CCN(C)Cc1cn(Cc2ccccc2)nn1` displayed a Papp at 18 h of 2.3 ×10⁻⁶ cm/s. The IC50 is above 500 µM in data set [1] and 129 µM in data set [2]. For the same molecule, the Ratio IC50 in the data set filed under Homo sapiens is above 3.9.

`C#CCN(C)Cc1cccc(Cc2cn(C)nn2)c1`: the apparent permeability coefficient (Papp) at 18 h in data set [3] amounted to 15.6 ×10⁻⁶ cm/s. Moreover, the IC50 in data set [1] was 2.1 µM; in data set [2], 65 µM. The Ratio IC50 in the data set listed under Homo sapiens worked out at 0.03.

Molecule `C#CCN(C)CCc1nnn(-c2ccccc2)c1CC` came in with an apparent permeability (Papp) at 18 h in data set [3] of 17 ×10⁻⁶ cm/s. The IC50 in data set [1] was determined as 7.5 µM; in data set [2] it was 213 µM. The Ratio IC50 in the data set listed under Homo sapiens amounted to 0.04.

`CN/C(=N/CCSCc1nc[nH]c1C)NC#N` [CIMETIDINE] gave a Papp at 18 h in data set [3] below 0.7 ×10⁻⁶ cm/s.

In data set [3], `C#CCN(C)Cc1ccc(Cc2cn(C)nn2)cc1` displayed a Papp at 18 h of 14.8 ×10⁻⁶ cm/s. Also, the half-inhibitory concentration (IC50) in data set [1] was determined as 0.5 µM; in data set [2], 0.6 µM. Further, the Ratio IC50 in the data set filed under Homo sapiens was determined as 0.9.

In the case of `C#CCN(C)Cc1nnn(C)c1CCCC`, the Papp at 18 h in data set [3] was 29.9 ×10⁻⁶ cm/s. Further, the IC50 in data set [1] is below 300 µM; in data set [2] it was 94.7 µM. In addition, in the data set filed under Homo sapiens, the Ratio IC50 is below 3.2.

In the case of `C#CCN(C)CCc1nnn(C(C)c2ccccc2)c1C` (stereo not given), in data set [3], the Papp at 18 h is 20 ×10⁻⁶ cm/s. Moreover, the figures for the IC50 in data set [1] and in data set [2] were 47 µM and 134 µM, respectively. In the data set listed under Homo sapiens, the Ratio IC50 came out at 0.4.

For `C#CCN(C)CCc1cn(CCc2ccccc2)nn1`, the apparent permeability (Papp) at 18 h in data set [3] turned out to be 14.8 ×10⁻⁶ cm/s. Moreover, the IC50 in data set [1] was 56.1 µM; in data set [2], 173 µM. Also, the Ratio IC50 in the data set filed under Homo sapiens is 0.3.

Take `C#CCN(C)Cc1nnn(CC)c1C`: the figures for the IC50 in data set [1] and in data set [2] were 267 µM and 105 µM, respectively. The Ratio IC50 in the data set filed under Homo sapiens was 2.6.

`CNCCCN1c2ccccc2CCc2ccccc21` [DESIPRAMINE]: the Papp at 18 h in data set [3] lay in the range of 12 to 17.8 ×10⁻⁶ cm/s.

`C#CCN(C)CCc1nnn(-c2ccccc2)c1CCC` registered a Papp at 18 h in data set [3] of 17.2 ×10⁻⁶ cm/s. Moreover, the IC50 was determined as 26.1 µM in data set [1] and 157 µM in data set [2]. Also, in the data set listed under Homo sapiens, the Ratio IC50 amounted to 0.2.

Consider `C#CCN(C)Cc1cn(CC)nn1`, for which the IC50 is 135 µM in data set [1] and 249 µM in data set [2]. Besides, the Ratio IC50 in the data set filed under Homo sapiens was 0.5.

As to `C#CCN(C)CCc1cn(CC)nn1`, the IC50 in data set [1] was 554 µM; in data set [2], 374 µM. In addition, the Ratio IC50 in the data set listed under Homo sapiens was 1.5.

Consider `C#CCN(C)CCc1ccc(Cc2cn(C)nn2)cc1`, for which, in data set [3], the Papp at 18 h was found to be 4.5 ×10⁻⁶ cm/s. Besides, the IC50 is 27.4 µM in data set [1] and 5.2 µM in data set [2]. In addition, in the data set filed under Homo sapiens, the Ratio IC50 came out at 5.3.

As to `CC(=O)[C@H]1CC[C@H]2[C@@H]3CCC4=CC(=O)CC[C@]4(C)[C@H]3CC[C@]12C` [PROGESTERONE], the Papp at 18 h in data set [3] fell in the range of 9.3 to 16.8 ×10⁻⁶ cm/s.

`C#CCN(C)CCc1nnn(-c2ccccc2)c1CCCC` showed a Papp at 18 h in data set [3] of 21.4 ×10⁻⁶ cm/s. Further, the IC50 stood at 17.3 µM in data set [1] and 156 µM in data set [2]. The Ratio IC50 in the data set listed under Homo sapiens was 0.1.

In the case of `Clc1cccc(Cl)c1N=C1NCCN1` [CLONIDINE], the Papp at 18 h in data set [3] lay in the range of 5.3 to 6.5 ×10⁻⁶ cm/s.

`CN(C)CCCN1c2ccccc2Sc2ccccc21` [PROMAZINE] showed a Papp at 18 h in data set [3] of 8.8 to 13.8 ×10⁻⁶ cm/s.

Take `C#CCN(C)CCc1cn(Cc2ccccc2)nn1`: the Papp at 18 h in data set [3] was determined as 15.6 ×10⁻⁶ cm/s. The IC50 in data set [1] is 97.1 µM; in data set [2] it was 3.5 µM. Also, in the data set listed under Homo sapiens, the Ratio IC50 is 27.7. Besides, the TDI entry in data set [4] is “Active”. Besides, the “inhibition (INH)” value in data set [5] is on record as “Active”.

In data set [3], `CCn1cc(C(=O)O)c(=O)c2cc(F)c(N3CCNC(C)C3)c(F)c21` (stereo not given) [LOMEFLOXACIN] came in with a Papp at 18 h below 0.78 ×10⁻⁶ cm/s.

Take `CN1C(C(=O)Nc2ccccn2)=C(O)c2ccccc2S1(=O)=O` [PIROXICAM]: the apparent permeability (Papp) at 18 h in data set [3] lay within 1.93 to 2.5 ×10⁻⁶ cm/s.

`C#CCN(C)Cc1cn(CCc2ccccc2)nn1` displayed a Papp at 18 h in data set [3] of 0.6 ×10⁻⁶ cm/s. Also, the IC50 in data set [1] is above 500 µM; in data set [2], 11.2 µM. For the same molecule, the Ratio IC50 in the data set listed under Homo sapiens is above 44.6.
